Source: PubChem
A selection: hits, their analogues and other compounds. The true share with any hit is near 2.2%.
mABHD4 FP – ABHD4 inhibitors, primary screen, biochemical, fluorescence polarization, mouse. (Lyso)-N-acylphosphatidylethanolamine lipase (Mus musculus), Q8VD66. purified mABHD4, FP-Rh probe fluorescence polarization. inhibition, % at 8.92 µM. 0.54% of 370,000 active. AID 720543, 2013;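 active = inhibition exceeding the mean over every tested compound plus 3 SD, cut at about 30% in these data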
Target sequence (Q8VD66 whole entry, looked up): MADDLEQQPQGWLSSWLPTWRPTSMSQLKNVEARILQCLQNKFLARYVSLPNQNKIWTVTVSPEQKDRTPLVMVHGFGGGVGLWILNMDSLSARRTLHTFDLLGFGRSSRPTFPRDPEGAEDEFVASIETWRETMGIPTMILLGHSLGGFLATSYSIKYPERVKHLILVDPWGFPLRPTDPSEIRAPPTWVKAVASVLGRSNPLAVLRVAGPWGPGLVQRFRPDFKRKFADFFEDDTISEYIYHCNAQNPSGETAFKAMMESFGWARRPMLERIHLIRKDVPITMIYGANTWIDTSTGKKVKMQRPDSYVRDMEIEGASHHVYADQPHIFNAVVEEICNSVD
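Assay system: Wild-type mouse ABHD4 protein | Medium: HEPES pH 7.0 buffer, 150 mM NaCl, 0.01% Pluronic F-127 | Incubation: Enzyme–compound pre-incubation 45 min, then probe 60 min, both 25 °C | Technique: Fluorescence polarization with parallel and perpendicular emission, 525/598 nm | Evaluation: % inhibition of FP-Rh probe binding versus controls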
LEDGF integ inh – blockers of LEDGF/p75-dependent integrase strand transfer – biochemical, TR-FRET, high throughput, primary screen; TR-FRET IN-LEDGF/p75 DNA integration, Eu/Cy5; inhibition, % at 3.7 µM; 0.64% of 370,000 active;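 active = inhibition above the screen-wide mean plus 3 SD, cut at about 13% in these data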;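 note: signal is the Cy5 over europium emission ratio at 671 and 618 nm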
TDP2 inh – human TDP2 enzyme inhibitors, primary screen, biochemical, epi absorbance, recombinant enzyme; inhibition, % at 12.8 µM; 0.34% of 370,000 active; Tyrosyl-DNA phosphodiesterase 2 (Homo sapiens), O95551; T5PNP hydrolysis, p-nitrophenol absorbance 415 nm;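 active = inhibition above the mean of all tested compounds plus 3 SD, set per campaign, cut at about 25% in these data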
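Evaluation: % inhibition relative to enzyme-containing and enzyme-free wells. Material: recombinant human TDP2. Benchmarks: enzyme-free and DMSO wells. Timing: enzyme reaction with compound for 2 h at 37 °C. Compound dosing: 12.8 µM only. Measured by: p-Nitrophenol epi absorbance. Reagent: T5PNP substrate at 5 mM, a TopII-DNA adduct mimic. Replication: single well per compound.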
TCR-CD3 inh – inhibitors of human TCR-CD3 interaction, primary screen, biochemical, fluorescence, TAMRA-labeled TCR probe. T-cell receptor (TCR). inhibition, % at 9.4 µM. 0.37% of 360,000 active;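 note: recombinant mutant TCR 2C K166C tagged with TAMRA read by polarization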
HTRA1 inhibitor – HTRA1 serine protease inhibitors, primary screen, biochemical, fluorescence polarization, HTS; Q92743; recombinant HTRA1, FP-rhodamine activity-based probe; inhibition, % at 5.96 µM; 0.5% of 340,000 active; AID 504803, 2011; in the data active = inhibition above about 36%
SIAE inh – human SIAE inhibitors, primary screen, biochemical, fluorescence polarization, FP-Rh probe, 1536-well HTS | Sialate O-acetylesterase (Homo sapiens), Q9HAT2 | SIAE FP-Rh probe binding | inhibition, % at 9.66 µM | 0.69% of 370,000 active | AID 1053197, 2014;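 active = inhibition above a cutoff: mean of compounds within the control limits plus 3 SD of those, cut at about 17% in these data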
BSA TAMRA ctr – compounds interfering with TAMRA-BSA probe, counter-screen for TCR-CD3 interaction inhibitor project, biochemical, fluorescence, TAMRA-labeled BSA. TAMRA-labeled BSA probe fluorescence counterscreen. shares compounds with TCR-CD3 inh. 10% of 1,200 active. inhibition, % at 9.4 µM; in the data active = inhibition above about 23%
TCR-CD3 inh conf – TCR-CD3 interaction inhibitors, retest, confirmation, biochemical, fluorescence, TAMRA-labeled TCR probe; shares compounds with TCR-CD3 inh; TAMRA-labeled TCR probe fluorescence binding assay; inhibition, % at 9.4 µM; 48% of 1,200 active; AID 652036, 2013
Numbers stand for hits; – = inactive; · = not tested or not shown. Cut-off read from the data, not from the text of the source, unless noted: active = inhibition above about 19%; inactive = the rest.

SMILES	mABHD4 FP	LEDGF integ inh	TDP2 inh	TCR-CD3 inh	HTRA1 inhibitor	SIAE inh	BSA TAMRA ctr	TCR-CD3 inh conf
O=S(=O)([O-])C/C(=C\c1ccc(Cl)cc1)c1cc[n+](CCO)cc1	–	–	–	–	–	–	·	·
CC(C)NC(=O)C(Cc1ccccc1)N1C(=O)c2ccccc2C1=O (configuration not stated)	–	–	–	–	–	–	·	·
COc1ccc(/C=C/C(=O)NC(=S)NNC(=O)c2cccnc2)cc1OC	–	–	–	27.4	–	–	–	–
O=C(N/N=C/c1ccc(O)cc1)c1ccncc1	–	–	–	–	–	–	·	·
CC(OC(=O)c1ccc(NC(=O)CC#N)cc1)C(=O)NC(=O)NC1CCCCC1 (configuration not stated)	–	–	–	19.7	–	–	–	–
O=C(OC12CCCN(C1)/C(=C/c1cccnc1)C2)c1ccco1 (configuration not stated)	–	–	–	·	·	–	·	·
Cc1cccc(NC(=O)c2nc[nH]c2C(=O)N2CCN(C(=O)OC(C)(C)C)CC2)c1	–	–	–	–	–	–	·	·
COc1cc(CNc2ccc3[nH]c(=O)[nH]c3c2)ccc1OCc1ccc(Cl)cc1	–	–	–	–	–	–	·	·
CCN(CC)c1ccc(C(=O)c2ccccc2C(=O)O)c(O)c1	–	–	–	40.4	–	–	56.0	36.5
O=C1CC(N(CCc2ccccc2)C(=S)Nc2ccccc2)C(=O)N1c1ccc(Br)cc1 (configuration not stated)	–	–	–	24.1	–	–	–	–
O=C(/C=C/c1cccs1)c1ccc(NC(=O)c2cccc(Br)c2)cc1	–	–	–	42.4	–	–	–	–
COc1cc([N+](=O)[O-])cc(/C=N/NC(=O)c2cc(C)nc3ccccc23)c1O	–	–	–	23.5	–	–	–	23.2
COC(=O)[C@]12C[C@H](CC(=O)NCCc3ccccc3OC)C(=O)N(CCc3ccc(OC)c(OC)c3)C1=C[C@H](C(C)C)O[C@@H]2C1CC1	–	–	–	·	·	–	·	·
CCN(CC)C(=O)CC[C@H]1CC[C@]2(CCCN(S(=O)(=O)C3CCCCC3)C2)O1	–	–	–	·	·	–	·	·
Cc1ccc(NC(=O)Cc2ccc(OC(F)F)cc2)c(S(=O)(=O)N2CCOCC2)c1	–	–	–	·	·	–	·	·
O=C(COC(=O)c1cc(-c2cccs2)nn1-c1ccccc1)Nc1cccc([N+](=O)[O-])c1	–	–	–	26.0	–	–	–	–
CCOC(=O)[C@]12CCCC=C1N(Cc1ccc(OC)cc1)C(=O)[C@@H]2CC(=O)N1CCCCC1	–	–	–	·	·	–	·	·
COc1cc2c(c3c1c(=O)c1cccc(F)c1n3C)C=CC(C)(C)O2	–	–	–	–	·	–	·	·
Cc1ccc2c(=O)cc(C(F)F)oc2c1	–	–	–	23.3	–	–	–	–
CN(CC(=O)Nc1ccc(F)cc1)C(=O)COC(=O)c1ccc(=O)n(Cc2ccccc2)n1	–	–	–	87.5	–	–	–	–
COc1cc(/C=C/C(=O)OCC(=O)NC(=O)NC(C)C)ccc1OCC#N	–	–	–	–	–	–	·	·
CC(=O)Nc1cc(-c2ccccc2N(C)C)cn2c(-c3ccc(S(C)(=O)=O)cc3)cnc12	–	–	–	30.9	·	–	–	–
c1ccc(CCn2cccc2)nc1	–	–	–	–	–	–	·	·
O=C(CCNC(=O)c1ccccc1Cl)NNC(=O)c1ccccc1O	–	–	–	23	–	–	–	–
Cc1ccc(S(=O)(=O)N2CCCC2CNC(=O)C(=O)Nc2ccccc2)cc1 (configuration not stated)	–	–	–	–	–	–	·	·
SMILES	mABHD4 FP	LEDGF integ inh	TDP2 inh	TCR-CD3 inh	HTRA1 inhibitor	SIAE inh	BSA TAMRA ctr	TCR-CD3 inh conf
COc1ccc(NC(=O)CN(C)C(=O)c2ccccc2CCc2ccccc2)cc1	–	–	–	–	–	–	·	·
CSc1nsc(/C=C/Nc2ccc(F)cc2)c1C#N	–	–	–	–	–	–	·	·
Cc1ccc(C(=O)CCC(=O)NNC(=O)c2ccccc2O)cc1	–	–	–	21	–	–	–	23
CN=c1c([N+](=O)[O-])nn(-c2ccc3c(c2)OCCO3)n1O	–	–	–	63.5	–	–	–	–
Cc1ccc(C(=O)NNC(=O)c2ccccc2O)cc1S(=O)(=O)N1CCCCC1	–	–	–	24.0	–	–	–	22.9
Nc1[nH]c(C(=O)c2ccc(Br)cc2)c(-c2ccc(Br)cc2)c1C(=O)N1CCCCC1	–	–	–	·	·	–	·	·
Cc1c(C(=O)OCc2nc3ccsc3c(=O)[nH]2)oc2ccccc12	–	–	–	–	–	–	·	·
CCOC(=O)CS(=O)(=O)c1nc(-c2ccccc2)cc(C(F)(F)F)n1	–	–	–	22	–	–	–	–
COCCNC(=O)CSCc1nc(-c2ccc(SC)cc2)oc1C	–	–	–	32.7	–	–	–	–
COc1ccccc1C(=O)COC(=O)CN1C(=O)C2CC=CCC2C1=O (configuration not stated)	–	–	–	–	–	–	·	·
Cc1ccc(S(=O)(=O)N2CCC(=O)N(C(CO)C(C)C)CC2)cc1 (configuration not stated)	–	–	–	103.4	–	–	–	–
CCOC(=O)c1c(C)[nH]c(C(=O)C(C)OC(=O)c2ccc(NC(=O)CC#N)cc2)c1C (configuration not stated)	–	–	–	52.2	–	–	–	–
CC(=O)[C@H]1CC[C@@H](c2ccccc2)N(S(=O)(=O)c2ccc(C)cc2)C1	–	–	–	–	·	–	·	·
CCn1c(C)nc2cc(C(=O)NNC(=S)NC(=O)c3ccccc3)ccc21	–	–	–	33.6	–	–	–	27.9
CCOC(=O)c1[nH]c2ccccc2c1NC(C)=O	–	–	–	–	–	–	·	·
CC(C)[C@H]1/C(=C/C2CC2)N2C(=O)C[C@H](c3cccc(C(F)(F)F)c3)N=C2N1Cc1ccc2c(c1)OCO2	–	–	–	·	·	–	·	·
